One assay addresses T1, Endothelin receptor (Rattus norvegicus, UniProt P26684+P21451).
T1 sequence (P26684 whole entry): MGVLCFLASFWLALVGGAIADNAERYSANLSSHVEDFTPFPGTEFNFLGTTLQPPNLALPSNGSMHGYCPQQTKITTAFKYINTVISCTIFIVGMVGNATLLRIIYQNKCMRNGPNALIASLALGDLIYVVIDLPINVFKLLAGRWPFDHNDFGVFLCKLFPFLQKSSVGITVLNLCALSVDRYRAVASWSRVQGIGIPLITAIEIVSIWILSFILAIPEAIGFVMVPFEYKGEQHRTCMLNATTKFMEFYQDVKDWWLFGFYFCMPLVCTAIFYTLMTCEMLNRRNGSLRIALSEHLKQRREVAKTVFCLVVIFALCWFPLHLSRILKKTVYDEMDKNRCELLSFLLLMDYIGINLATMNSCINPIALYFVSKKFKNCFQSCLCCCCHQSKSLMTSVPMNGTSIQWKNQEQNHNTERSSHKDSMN
T1 sequence (P21451 whole entry): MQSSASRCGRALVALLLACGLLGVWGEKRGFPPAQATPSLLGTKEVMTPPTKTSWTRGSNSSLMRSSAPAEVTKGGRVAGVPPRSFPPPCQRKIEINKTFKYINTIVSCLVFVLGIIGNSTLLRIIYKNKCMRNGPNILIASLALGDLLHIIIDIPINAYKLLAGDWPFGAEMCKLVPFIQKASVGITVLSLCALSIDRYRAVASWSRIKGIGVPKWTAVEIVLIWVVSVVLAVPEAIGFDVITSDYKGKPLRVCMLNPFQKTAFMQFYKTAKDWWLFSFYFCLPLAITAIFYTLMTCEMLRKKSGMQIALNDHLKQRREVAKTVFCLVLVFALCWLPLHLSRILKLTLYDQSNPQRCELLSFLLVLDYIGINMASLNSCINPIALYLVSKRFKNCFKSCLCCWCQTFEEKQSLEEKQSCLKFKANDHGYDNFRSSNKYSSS
Briefly: Binding affinity against Endothelin receptor from rat heart ventricle. Type of assay: protein assay.

The species entered for a further assay is Rattus norvegicus. As to the kind of experiment: Inhibition of ET-1 stimulated inositol phosphate accumulation in rat fibroblast. Type of assay: functional, organism-based. The gist of the method: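 Rat skin fibroblasts prelabelled with [3H]inositol; ET-1-stimulated accumulation of total [3H]inositol phosphates in presence of Li+, measured by anion-exchange chromatography.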

The target in assay [1] is T2, Endothelin receptor type B (Rattus norvegicus, UniProt P21451).
T2 sequence (P21451 whole entry): T1 sequence (P21451 whole entry)
Briefly: (§1) Effective concentration against Endothelin B receptor from rat cerebellum. Type of assay: tissue-based. Summed up: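 Competition binding of 30 pM [125I]-ET-1 (2,000 Ci/mmol) to 5 µg membranes: rabbit renal artery vascular smooth muscle (ETA) or adult rat cerebellum (ETB). Buffer is 20 mM Tris, 2 mM EDTA, 100 µM PMSF and 100 µM bacitracin, pH 7.4, 37 °C, 2 h. Reaction stopped by GF/B filtration. Nonspecific binding measured with 100 nM ET-1. Triplicate points; IC50 from a one-site nonlinear fit.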

Assay [2] is filed under the species Oryctolagus cuniculus. Briefly: Effective concentration against ET-1 stimulated arachidonic acid release in rabbit renal artery vascular smooth muscle cells. Format: functional. The gist of the method:
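Confluent rabbit renal artery smooth muscle cells loaded 18 h at 37 °C with 0.25 µCi/mL [3H]arachidonic acid in DME/F12 with 0.5% FCS. Cells washed in Hank's/10 mM HEPES/fatty acid-free BSA buffer with three 5-min incubations. Then exposed 30 min to test compound (1 nM to 1 µM) plus 0.3 nM ET-1. Released [3H] counted by liquid scintillation; IC50 determined.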

For assay [3], the target named is T2, Endothelin receptor type B. The description is as §1. Format: tissue-based. This is another data set of the same source.
For assay [4], the species on record is Oryctolagus cuniculus. Briefly: Inhibition of ET-1 stimulated arachidonic acid release in rabbit renal artery vascular smooth muscle cells. Type of assay: functional.

The values that follow come from ChEMBL document CHEMBL1127071, “Structure-activity relationships of C-terminal endothelin hexapeptide antagonists” (J Med Chem, 1993).

Where a SMILES comes first, the peptide text is derived from it. [ ]: non-standard residue; d: D form. dDip = N[C@@H](C(=O)O)C(c1ccccc1)c1ccccc1; Orn = NCCC[C@H](N)C(=O)O

As usually defined, the IC50 is the concentration that inhibits the measured activity by half. Read a low IC50 as higher potency. For the compound `CC[C@@H](C)[C@@H](NC(=O)[C@@H](NC(=O)[C@H](CC(=O)O)NC(=O)[C@H](CC(C)C)NC(=O)[C@H](Cc1c[nH]cn1)NC(C)=O)[C@@H](C)CC)C(=O)N[C@@H](Cc1c[nH]c2ccccc12)C(=O)O`, the concentration for half-maximal inhibition (IC50) is 16.9 µM at Endothelin receptor and above 100 µM in the assay filed under Rattus norvegicus.
On to `CC[C@H](C)[C@H](NC(=O)[C@@H](NC(=O)[C@@H](CC(=O)O)NC(=O)[C@H](CC(C)C)NC(=O)[C@H](Cc1c[nH]cn1)NC(C)=O)[C@@H](C)CC)C(=O)N[C@@H](Cc1c[nH]c2ccccc12)C(=O)O`, for which the values for the half-inhibitory concentration (IC50) at Endothelin receptor and in the assay filed under Rattus norvegicus were 37 µM and above 50 µM, respectively.
The corresponding values for `CC[C@H](C)[C@H](NC(=O)[C@H](CC(=O)O)NC(=O)[C@H](CC(C)C)NC(=O)[C@H](Cc1c[nH]cn1)NC(C)=O)C(=O)N[C@H](C(=O)N[C@@H](Cc1c[nH]c2ccccc12)C(=O)O)[C@@H](C)CC` are 58 µM and 50 µM.
Usually EC50 stands for the concentration at which the effect is half-maximal. Regarding `CC[C@H](C)[C@H](NC(=O)[C@H](CC(=O)O)NC(=O)[C@H](CCC(=O)O)NC(=O)[C@H](NC(C)=O)C(c1ccccc1)c1ccccc1)C(=O)N[C@H](C(=O)N[C@@H](Cc1c[nH]c2ccccc12)C(=O)O)[C@@H](C)CC` (Ac-[dDip]EDIIW-OH), the EC50 in assay [1] worked out at 0.052 µM; in the assay listed under Oryctolagus cuniculus [2] it was 0.13 µM.
As to `CC[C@H](C)[C@H](NC(=O)[C@H](CC(=O)O)NC(=O)[C@H](CC(C)C)NC(=O)[C@H](NC(C)=O)C(c1ccccc1)c1ccccc1)C(=O)N[C@H](C(=O)N[C@@H](Cc1ccc(O)cc1)C(=O)O)[C@@H](C)CC` (Ac-[dDip]LDIIY-OH), the EC50 was found to be 6.1 µM in assay [1] and 4.3 µM in the assay listed under Oryctolagus cuniculus [2].
On the same counts, the results for `CC[C@H](C)[C@H](NC(=O)[C@H](CC(=O)O)NC(=O)[C@H](CC(C)C)NC(=O)[C@H](NC(C)=O)C(c1ccccc1)c1ccccc1)C(=O)N[C@H](C(=O)N[C@@H](Cc1c[nH]c2ccccc12)C(=O)O)C(C)C` (Ac-[dDip]LDIVW-OH) are 6 µM and 2.6 µM.
As for `CC[C@H](C)[C@H](NC(=O)[C@@H](NC(=O)[C@H](CC(=O)O)NC(=O)[C@H](CC(C)C)NC(=O)[C@H](NC(C)=O)C(c1ccccc1)c1ccccc1)C(C)C)C(=O)N[C@@H](Cc1c[nH]c2ccccc12)C(=O)O` (Ac-[dDip]LDVIW-OH), the EC50 stood at 0.05 µM in assay [1] and 0.029 µM in the assay filed under Oryctolagus cuniculus [2].
On the same counts, the results for `CC[C@H](C)[C@H](NC(=O)[C@H](Cc1ccccc1)NC(=O)[C@H](CC(C)C)NC(=O)[C@H](NC(C)=O)C(c1ccccc1)c1ccccc1)C(=O)N[C@H](C(=O)N[C@@H](Cc1c[nH]c2ccccc12)C(=O)O)[C@@H](C)CC` (Ac-[dDip]LFIIW-OH) are 0.06 µM and 1.3 µM.
`CC[C@H](C)[C@H](NC(=O)[C@H](CC(=O)O)NC(=O)[C@H](CCCN)NC(=O)[C@H](NC(C)=O)C(c1ccccc1)c1ccccc1)C(=O)N[C@H](C(=O)N[C@@H](Cc1c[nH]c2ccccc12)C(=O)O)[C@@H](C)CC` (Ac-[dDip][Orn]DIIW-OH): the results for the EC50 (in assay [1]; in the assay listed under Oryctolagus cuniculus [2]) were 0.15 µM and 0.03 µM, respectively.
With `CC[C@H](C)[C@H](NC(=O)[C@H](CC(=O)O)NC(=O)[C@H](CC(C)C)NC(=O)[C@@H](Cc1ccccc1)NC(C)=O)C(=O)N[C@@H](C)C(=O)N[C@@H](Cc1c[nH]c2ccccc12)C(=O)O` (Ac-[dF]LDIAW-OH), the IC50 on Endothelin receptor is 6.83 µM; in assay [3] it was above 10 µM; in the assay listed under Oryctolagus cuniculus [4], above 10 µM.
`CC[C@H](C)[C@H](NC(=O)[C@H](CC(=O)O)NC(=O)[C@H](CC(C)C)NC(=O)[C@H](N)C(c1ccccc1)c1ccccc1)C(=O)N[C@H](C(=O)N[C@@H](Cc1c[nH]c2ccccc12)C(=O)O)[C@@H](C)CC` (H-[dDip]LDIIW-OH) came in with an EC50 in assay [1] of 1.9 µM.
